Source: PubChem BioAssay (several laboratories)
UPR XBP1 act: activators of adaptive XBP1 UPR arm, primary screen, cell-based, CHO-XBP1 luciferase reporter, luminescence, uHTS | IRE1-XBP1 UPR activation; percent of tunicamycin response, DMSO as zero | actives 0.33% (n = 330,000) | activation, % at 20 µM;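 active = versus positive control, 20 µM dose yields 30% or more activation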;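 note: 100% = tunicamycin at 10 µg/mL and 0% = DMSO only wells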
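Material: IRE1-XBP1 luciferase reporter CHO line / Quantity: one thousand reporter cells per well / Buffer or medium: F12 with 10% serum / Compound: 20 µM single concentration, DMSO 1% / Times: 6 h treatment, 37 °C / Detection: Steady-Glo luciferase glow luminescence, 10 min after reagent addition / Benchmarks: tunicamycin high, DMSO low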
Gli-Sufu antag: Gli-Sufu pathway antagonists, primary screen, luciferase luminescence, Sufu-KO-LIGHT cells, uHTS. Sufu-KO-LIGHT fibroblasts, Gli luciferase reporter luminescence. inhibition, % at 5 µM. actives 0.74% (n = 340,000);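 active = inhibition above about 55%, limit read from the data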;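 note: 0% = DMSO-treated cells and 100% = wells with medium but no cells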
697 NFkB inh: inhibitors of PMA/ionomycin-induced NF-kB reporter, 697 cells, primary screen, B-cell NF-kB inhibitor project, cell-based, luminescence, uHTS; 697 B-cell NF-kB luciferase reporter, 16 h; inhibition, % at 4 µM; actives 0.33% (n = 330,000); in the data active = inhibition above about 35%
CHOP inh: inhibitors of CHOP promoter induction, primary screen, cell-based, unfolded protein response, luciferase reporter; CHO-K1 CHOP-promoter luciferase, tunicamycin-induced, 15-18 h; inhibition, % at 10 µM; actives 3.8% (n = 220,000);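 active = compounds that reduced the stress-induced luciferase reporter signal by more than about 70% of percent inhibition, limit read from the data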;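 note: 0% = tunicamycin plus vehicle and 100% = wells without tunicamycin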
Jurkat NFkB inh: inhibitors of induced NF-kB luciferase reporter, primary screen, TCR NF-kB activation inhibitor project, cell-based, luminescence, uHTS; Jurkat, PMA/ionomycin-induced NF-kB luciferase reporter; inhibition, % at 4 µM; actives 0.53% (n = 330,000); AID 435003, 2010; in the data active = inhibition above about 50%
UPR CHOP act: activators of apoptotic CHOP UPR arm, primary screen, cell-based, CHO-CHOP luciferase reporter, luminescence, uHTS. UPR activation; percent of tunicamycin response over DMSO baseline. activation, % at 10 µM. actives 0.34% (n = 330,000);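 active = at 10 µM dose, activation of 40% or more, normalized to positive control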;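 note: 100% = tunicamycin at 10 µg/mL and 0% = DMSO alone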
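System: CHO-CHOP luciferase reporter cell line; amount: 500 cells/well; buffer or medium: F12 medium containing 10% fetal bovine serum; incubation: 6 h compound exposure at 37 °C after overnight seeding; measured by: luciferase luminescence after 10 min with Steady-Glo reagent; evaluation: % reporter activation, DMSO baseline versus tunicamycin full activation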
* marks the source's active call; other numbers are inactive results; / = not tested or not shown; ! = not confirmed by another sample. An excerpt weighted towards active compounds, which were near 3.9% of everything screened.

SMILES | UPR XBP1 act | Gli-Sufu antag | 697 NFkB inh | CHOP inh | Jurkat NFkB inh | UPR CHOP act
O=C(OCn1ncc(Cl)c(Cl)c1=O)c1ccccc1Cl | / | 4 | / | 107* | / | /
COc1ccc(Nc2cnn(-c3nc4ccccc4s3)c(=O)c2Cl)cc1 | / | -58 | / | 75* | / | /
O=C(CSc1ccc(Cl)cc1)Nc1cccc(-c2nc3ncccc3o2)c1 | 0 | -9 | -5 | 73* | -9 | 1
CN(CC(=O)Nc1c(Cl)cccc1Cl)C(=O)Cn1[nH]c(=O)c2ccccc2c1=O | -1 | -14 | 19 | / | 0 | 1
ClCc1nnc(-c2cc3c(s2)CCCC3)o1 | / | -4 | / | 4 | / | /
Cn1cc(CNC(=O)c2cc(COc3ccc4c(c3)CCCC4)on2)cn1 | -2 | 4 | -28 | / | 3 | 1
CC(=O)n1c(-c2ccccc2)c(CO)c2ccccc21 | 5 | -2 | 8 | / | 1 | -1
CCC(C(=O)OCC(=O)c1c(N)n(CC(C)C)c(=O)n(C)c1=O)c1ccccc1 (centres undefined) | 1 | 47 | -33 | / | 26 | 2
CCOC(=O)Cc1csc(NC(=O)c2c(O)c3ccccc3n(CC(C)C)c2=O)n1 | 4 | 8 | 21 | 85* | 8 | 16
Cn1c2ccccc2c(=O)c2c(=O)n(-c3ccccc3)c(C3CCCCC3)nc21 | -1 | 22 | -7 | 35 | 6 | 3
CCOC(=O)N=Nc1c(O)n(Cc2ccccc2)c2ccccc12 | 3 | 5 | -36 | 80* | -11 | 1
O=C(c1cc(-c2ccccc2Cl)nc2ccccc12)N1CCN(c2ccccc2O)CC1 | 1 | 9 | 24 | / | 12 | 1
O=C(NC1CCOCC1)C1CCC(=O)N(CCc2ccc(Cl)cc2)C1 (centres undefined) | -3 | -15 | 6 | / | 9 | 1
C[C@H](CO)N1C[C@H](C)[C@@H](CN(C)C(=O)NC2CCCCC2)Oc2c(NC(=O)Nc3ccccc3)cccc2C1=O | -3 | -11 | -4 | / | -6 | 0
O=c1oc2cc(O)ccc2cc1-c1nc2c(s1)CCc1ccccc1-2 | / | -1 | / | 83* | / | /
N#Cc1nc(-c2ccc(F)cc2)oc1N1CCC(C(N)=O)CC1 | -1 | 2 | -18 | / | -2 | -2
CCOc1ccc(NC(=O)CN2C(=O)COc3ccc(Cl)cc32)cc1 | 2 | -13 | 7 | 76* | 1 | 0
COc1cccc(/C=N/Nc2ncnc3scc(-c4ccccc4)c23)c1OC | 10 | 16 | -6 | 71* | -3 | 2
CN(CC(=O)Nc1ccc(F)c(F)c1F)C(=O)C1COc2ccccc2O1 (centres undefined) | 0 | -7 | 2 | / | 12 | 0
O=C(OCC(=O)N1CCN(C(=O)c2ccco2)CC1)c1cc(F)c(F)cc1Cl | -5 | 5 | -32 | / | -11 | -1
COc1ccc(N2CCN(C(=O)CN3C(=O)NC4(CCCCCC4)C3=O)CC2)cc1 | -3 | -10 | 5 | / | -4 | -2
O=C(Nc1ccccc1)Nc1nnc(SCc2ccc(Cl)cc2)s1 | -2 | 23 | -8 | 90* | -6 | 0
CCc1ccc(-c2cc(C(=O)N/N=C/c3ccccn3)[nH]n2)cc1 | 9 | -7 | -41 | 40 | -13 | 3
CCC1(c2ccccc2)NC(=O)N(CC(=O)Nc2ccc(N3CCOCC3)cc2)C1=O (centres undefined) | -2 | -9 | 9 | / | -7 | 0
O=C(CNS(=O)(=O)c1cccc(Cl)c1)OCc1csc(-c2ccccc2)n1 | 8 | -12 | -11 | 90* | 11 | 3
CC(C)CC(COCc1cccc(Cl)c1)N1CCN(C(=O)c2ccc(C(F)(F)F)cc2)CCC1=O (centres undefined) | -2 | 12 | -45 | 77* | -29 | 0
COc1ccc(Cc2noc(-c3ccc(C)cc3)n2)cc1 | 4 | -20 | -33 | 88* | -10 | 6
